Results from ChEMBL document CHEMBL4219134, “Xanthone derivatives as phosphoglycerate mutase 1 inhibitors: Design, synthesis, and biological evaluation” (Bioorg Med Chem, 2018).

Columns and labels:
[1] = tested on: PANC-1; assay: Antiproliferative activity against human PANC1 cells after 72 hrs by MTT assay; assay type: functional, cell-based; details: PANC-1, 72 h
Method in brief: (§1)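 MTT assay: 2 × 10^3 cells per well, cultured 24 h at 37 °C. Compound then added for 72 h at 37 °C, followed by 0.5 mg mL-1 MTT for 4 h. Formazan dissolved in DMSO and absorbance read at 570 nm. IC50 from triplicate experiments, mean ± sd.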

[2] = target: T1, Phosphoglycerate mutase 1 (Homo sapiens, UniProt P18669); assay: Inhibition of recombinant PGAM1 (unknown origin) using 3-PG as substrate preincubated for 2 mins followed by substrate addition
T1 sequence (P18669 whole entry): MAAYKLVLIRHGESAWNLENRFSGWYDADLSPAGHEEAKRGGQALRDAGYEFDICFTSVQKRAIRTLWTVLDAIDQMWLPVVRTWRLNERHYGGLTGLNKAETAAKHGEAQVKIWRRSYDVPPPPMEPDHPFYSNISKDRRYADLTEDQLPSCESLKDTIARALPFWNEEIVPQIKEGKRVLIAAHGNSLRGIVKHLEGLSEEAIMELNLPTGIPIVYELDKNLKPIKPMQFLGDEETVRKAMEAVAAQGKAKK
Method in brief: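 Recombinant PGAM1 plus compound (DMSO) in 50 mM Tris pH 8.0, preincubated 2 min at room temperature. Started with 3PG (200 mM stock); NADH oxidation read as OD340 decrease. IC50 from triplicates, mean ± sd.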

[3] = tested on: MCF7; assay: Antiproliferative activity against human MCF7 cells after 72 hrs by MTT assay; assay type: functional, cell-based; details: MCF7, 72 h; method in brief: as §1
[4] = species: Homo sapiens; assay: Inhibition of pyruvate kinase (unknown origin) at 5 uM using 2-PG relative to control
Method in brief: (§2)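 PGAM1 omitted to test the downstream coupling enzymes. Compound (0.5 mM stock) preincubated 2 min at room temperature in 50 mM Tris pH 8.0. OD340 decrease read; inhibition ratio at 5 µM.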

[5] = tested on: NCI-H1299; assay: Potency index, ratio of PGMI-004A IC50 to test compound IC50 for antiproliferative activity against human H1299 cells; assay type: functional
[6] = tested on: NCI-H1299; assay: Antiproliferative activity against human H1299 cells after 72 hrs by MTT assay; assay type: functional, cell-based; details: NCI-H1299, 72 h; method in brief: as §1
[7] = target: L-lactate dehydrogenase (Homo sapiens) (UniProt V9HWB9); assay: Inhibition of LDH (unknown origin) at 5 uM using 2-PG relative to control; method in brief: as §2
[8] = species: Homo sapiens; assay: Inhibition of enolase (unknown origin) at 5 uM using 2-PG relative to control; method in brief: as §2
[9] = tested on: PANC-1; assay: Antiproliferative activity against PGAM1 overexpessed human PANC1 cells after 72 hrs by MTT assay; assay type: functional, cell-based; details: PANC-1, 72 h; method in brief: as §1
[10] = tested on: PANC-1; assay: Antiproliferative activity against PGAM1 knockdown human PANC1 cells after 72 hrs by MTT assay; assay type: functional, cell-based; details: PANC-1, 72 h; method in brief: as §1
[11] = tested on: PANC-1; assay: Antiproliferative activity against human PANC1 cells at 200 uM after 72 hrs by MTT assay relative to control; assay type: functional; details: PANC-1, 72 h
Method in brief: (§3)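 MTT format: 2 × 10^3 cells per well, seeded 24 h, then compound for 72 h at 37 °C. 0.5 mg mL-1 MTT for 4 h, DMSO solubilization, A570. Inhibition ratio recorded at the top tested concentration: 40 µM for H1299, 200 µM for PANC-1.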

[12] = target: L-lactate dehydrogenase (Homo sapiens) (UniProt V9HWB9); assay: Inhibition of LDH (unknown origin) at 0.625 uM using 2-PG relative to control
Method in brief: (§4)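 Counter-screen of the coupled downstream enzymes without PGAM1. Compound was preincubated 2 min at room temperature in 50 mM Tris pH 8.0. The reaction was started with 2PG (200 mM stock), and the NADH oxidation decrease was read at 340 nm.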

[13] = target: T1, Phosphoglycerate mutase 1; assay: Inhibition of recombinant human His-tagged PGAM1 expressed in Escherichia coli BL21 competent cells by multiple enzymes coupled assay measuring NADH oxidation at 340 nm
[14] = species: Homo sapiens; assay: Inhibition of pyruvate kinase (unknown origin) at 0.625 uM using 2-PG relative to control; method in brief: as §4
[15] = tested on: NCI-H1299; assay: Antiproliferative activity in human NCI-H1299 cells after 72 hrs; assay type: functional, cell-based; details: NCI-H1299, 72 h
Method in brief: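 MTT assay: 2 × 10^3 cells per well were seeded and cultured 24 h at 37 °C. Inhibitor was added and cells were incubated 72 h at 37 °C. MTT was then added at 0.5 mg/mL for 4 h at 37 °C, followed by DMSO solubilisation and absorbance reading at 570 nm. IC50 is reported as mean ± sd of triplicates.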

[16] = species: Homo sapiens; assay: Inhibition of enolase (unknown origin) at 0.625 uM using 2-PG relative to control; method in brief: as §4
[17] = tested on: NCI-H1299; assay: Antiproliferative activity in human H1299 cells; assay type: functional, cell-based
[18] = tested on: NCI-H1299; assay: Antiproliferative activity against human H1299 cells at 40 uM after 72 hrs by MTT assay relative to control; assay type: functional; details: NCI-H1299, 72 h; method in brief: as §3

Row | SMILES | IC50 [1] [µM] | IC50 [2] [µM] | IC50 [3] [µM] | inhibition [4] [%] | Ratio IC50 [5] | IC50 [6] [µM] | inhibition [7] [%] | inhibition [8] [%] | IC50 [9] [µM] | IC50 [10] [µM] | inhibition at 200 µM [11] [%] | inhibition [12] [%] | IC50 [13] [µM] | inhibition [14] [%] | IC50 [15] [µM] | inhibition [16] [%] | IC50 [17] [µM] | inhibition at 40 µM [18] [%]
1 | O=c1c2c(O)cccc2oc2cc(NS(=O)(=O)c3ccc(N4CCCC4)cc3)c(O)c(O)c12 | 137 | 2.7 | > 200 | 4 | 5 | 5 | 4 | 4 |  |  |  |  |  |  |  |  |  | 
2 | O=c1c2c(O)cccc2oc2cc(NS(=O)(=O)c3cc(C(F)(F)F)ccc3C(F)(F)F)c(O)c(O)c12 | 10.5 | 6.3 | 15.8 | 2 |  | 16.8 | 2 | 2 | 25 | 42.8 |  |  |  |  |  |  |  | 
3 | O=c1c2c(O)cccc2oc2cc(NS(=O)(=O)c3ccccc3)c(O)c(O)c12 | > 200 | 2.8 | 113 | 6 |  | 59 | 6 | 6 |  |  | < 50 |  |  |  |  |  |  | 
4 | O=C(O[C@@H]1Cc2c(O)cc(O)cc2O[C@@H]1c1cc(O)c(O)c(O)c1)c1cc(O)c(O)c(O)c1 [EPIGALOCATECHIN GALLATE] |  |  |  |  |  |  |  |  |  |  |  | 63 | 0.49 | 63 | > 80 | 63 |  | 
5 | O=C1c2ccccc2C(=O)c2c1cc(S(=O)(=O)Nc1ccc(C(F)(F)F)cc1)c(O)c2O | 32 |  | > 40 | 38 |  |  | 38 | 38 |  |  |  |  |  |  |  |  | 25.6 to 26 | 
6 | O=c1c2c(O)cccc2oc2cc(NS(=O)(=O)c3ccc(Br)cc3)c(O)c(O)c12 | > 200 | 2.9 | 6.8 | 6 |  | > 40 | 6 | 6 |  |  |  |  |  |  |  |  |  | < 50
